High-throughput results (PubChem BioAssay)
DYRK1A inh: Dyrk1A (rat) kinase inhibition; Q63470; ADP-Glo luminescence, NFATc1 peptide; inhibition, % at 12.5 µM; actives 0.43% (n = 310,000); AID 504441; in the data active = inhibition above about 50%
GSK3A inh: inhibitors of human GSK-3 alpha kinase; ADP-Glo luminescence, 60 min; inhibition, % at 10 µM; actives 0.1% (n = 320,000);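 active = more than half of replicates show inhibition above 20%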;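 note: GST-tagged GSK-3 alpha with peptide substrate and 25 µM ATP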
STK33 inh: blocks human STK33 kinase activity; Q9BYT3; purified STK33, MBP phosphorylation, ADP-Glo luminescence; inhibition, % at 10 µM; actives 0.073% (n = 320,000);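 active = inhibition at or above 25%, using the most active replicate where run in duplicate; inactive = inhibition below 25%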
GSK3beta inhib: human GSK3beta kinase inhibition; GST-GSK3beta kinase, ADP-Glo luminescence, 60 min; hits give low values; activity score (negative = inhibition), % at 10 µM; actives 0.038% (n = 300,000);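 active = more than half of replicate wells score below -50%, meaning over 50% inhibition versus plate controls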
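test system = GST-tagged human GSK3beta kinase, cell-free | reagent = 25 µM ATP with peptide substrate | dosing = one dose of 10 µM per compound | schedule = 60 min reaction, RT | detection = luminescent ADP-Glo measurement of ADP formed | control set = DMSO neutral wells and GW8510 at 20 µM as positive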
CDK5 p35 inh: blocks human CDK5/p35 kinase activity; Q00535+Q15078; Recombinant CDK5/p35, ADP-Glo luminescence, 60 min; inhibition, % at 10 µM; actives 0.01% (n = 330,000); AID 488839;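 active = highest replicate inhibition of at least 50% and at least 75% of replicates reaching 50%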
Target sequence (Q00535 whole entry, looked up): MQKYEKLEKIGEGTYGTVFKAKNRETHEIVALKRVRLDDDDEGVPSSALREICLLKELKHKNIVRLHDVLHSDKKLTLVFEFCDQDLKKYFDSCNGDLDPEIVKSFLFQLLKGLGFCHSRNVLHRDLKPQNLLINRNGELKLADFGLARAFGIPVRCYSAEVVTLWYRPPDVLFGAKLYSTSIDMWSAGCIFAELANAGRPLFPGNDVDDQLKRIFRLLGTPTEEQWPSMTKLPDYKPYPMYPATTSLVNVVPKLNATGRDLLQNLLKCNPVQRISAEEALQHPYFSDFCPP
Target sequence (Q15078 whole entry, looked up): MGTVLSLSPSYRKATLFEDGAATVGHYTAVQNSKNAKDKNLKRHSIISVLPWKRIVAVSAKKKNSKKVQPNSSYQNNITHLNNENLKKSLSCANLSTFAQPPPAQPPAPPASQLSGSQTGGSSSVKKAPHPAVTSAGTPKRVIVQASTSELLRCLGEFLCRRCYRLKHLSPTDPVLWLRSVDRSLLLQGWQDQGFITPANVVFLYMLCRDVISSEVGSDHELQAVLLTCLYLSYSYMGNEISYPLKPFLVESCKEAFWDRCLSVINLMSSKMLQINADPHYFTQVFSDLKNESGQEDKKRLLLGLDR
Dyrk1A artifact: interferes with ADP-Glo luciferase readout without Dyrk1A | shares compounds with DYRK1A inh | ADP-Glo luciferase artifact assay, no Dyrk1A, luminescence | AC50, µM (titrated, usually from 12 µM) | 1,300 tested, under 10 active;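 active = fitted half-maximal dose AC50 no more than ten times the top valid tested dose, with luminescence dropping as dose rises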
Large screens that a line does not name were inactive (follow-up assays come after a bar, where shown). This excerpt belongs to a sample that is enriched for hits.

CC1=C(O)C(=O)C=C2C1=CC=C1C2(C)CCC2(C)C3CC(C)(C(=O)O)CCC3(C)CCC12C (stereo unspecified)	none (no result: GSK3A inh, STK33 inh, GSK3beta inhib)
N#CC1c2ccccc2-n2nncc2CN1C(=O)CCc1ccccc1 (stereo unspecified)	none (no result: DYRK1A inh, GSK3A inh, STK33 inh, GSK3beta inhib)
O=C1NC(=S)SC1=Cc1ccc(N(CCCl)CCCl)cc1	none (no result: GSK3A inh, STK33 inh, GSK3beta inhib)
COc1cc2occc2c2oc(=O)ccc12	none
COC(=O)C1=C(c2ccc(F)cc2OCc2ccccc2)C[C@@H]2CC[C@H]1N2C(=O)NCc1ccccc1	DYRK1A inh 52 (no result: GSK3beta inhib) | Dyrk1A artifact inactive
CCN(CC)C(=O)c1ccc(NC(=O)CCCSc2ccccc2)cc1	none
CCCCn1c(O)c(C=NCCCn2ccnc2)c(=O)[nH]c1=O	GSK3A inh 68
CCCCn1c(O)c(C(C)=NCCCn2ccnc2)c(=O)[nH]c1=O	GSK3A inh 54
N/C(=N\N=C/c1ccc(-c2ccc(O)c(C(=O)O)c2)o1)N[N+](=O)[O-]	DYRK1A inh 83 | Dyrk1A artifact inactive
COc1c(O)cc2c(c1OC)-c1ccc(SC)c(=O)cc1C(NC(C)=O)CC2 (stereo unspecified)	none (no result: GSK3A inh, STK33 inh, GSK3beta inhib)
CC(C)CC1(CCc2ccccc2)C(=O)NC(=O)NC1=O	none (no result: GSK3A inh, STK33 inh, GSK3beta inhib)
COc1cc2ccc(=O)oc2c2ccoc12	DYRK1A inh 59 | Dyrk1A artifact inactive
Cc1ccc(C(=O)N2CC2C)cc1 (stereo unspecified)	none (no result: GSK3A inh, STK33 inh, GSK3beta inhib)
Cc1ccccc1-n1c(O)c(/C=C2/C(c3ccccc3)=Nc3ccccc32)c(=O)[nH]c1=O	none
O=c1c2ccccc2[nH]c(=S)n1-c1cccnc1	none (no result: DYRK1A inh, CDK5 p35 inh)
Cc1c(NS(=O)(=O)c2ccccc2)ccc([N+](=O)[O-])c1Cl	none (no result: GSK3A inh, STK33 inh, GSK3beta inhib)
COc1ccc2c(c1)/C(=C/c1cnc[nH]1)C(=O)N2	DYRK1A inh 83, GSK3A inh 81, STK33 inh 58, GSK3beta inhib -89, CDK5 p35 inh active | Dyrk1A artifact inactive
CN1CCc2cc3c(c4c2C1Cc1ccccc1-4)OCO3 (stereo unspecified)	DYRK1A inh 67 | Dyrk1A artifact inactive
COc1cc(C2(C#N)CCN(C)CC2)cc(OC)c1OC	none (no result: GSK3A inh, STK33 inh, GSK3beta inhib)
Cc1cccc(-n2c(O)c(/C=C3/C(c4ccccc4)=Nc4ccccc43)c(=O)[nH]c2=O)c1	DYRK1A inh 60 | Dyrk1A artifact inactive
CN1CCc2nc3sc(C#N)c(N)c3c(-c3cccs3)c2C1	DYRK1A inh 51, GSK3A inh 95 | Dyrk1A artifact inactive
Cn1ncnc2c(=O)n(C)c(=O)nc1-2	DYRK1A inh 68
CCc1nccc2c1[nH]c1ccccc12	DYRK1A inh 59 | Dyrk1A artifact inactive
COc1ccc2c3c([nH]c2c1)C(C)NCC3 (stereo unspecified)	DYRK1A inh 74 | Dyrk1A artifact inactive
NC(Cc1ccccc1)c1nn[nH]n1 (stereo unspecified)	none (no result: GSK3A inh, STK33 inh, GSK3beta inhib)
O=C1Nc2ccccc2/C1=C/c1nc2ccccc2c(=O)n1-c1ccc(O)cc1	none
Oc1cc(O)cc(/C=C/c2ccc(O)cc2O)c1	STK33 inh 54 (no result: DYRK1A inh, GSK3beta inhib)
ClCCN1CCN(c2ccnc3cc(Cl)ccc23)CC1	GSK3A inh 86
C=C1C(O)[C@@H]2O[C@]3(CC[C@H](/C=C/C(C)[C@@H]4CC(C)=CC5(O[C@H](C[C@@](C)(O)C(=O)O)CCC5O)O4)O3)CC[C@H]2O[C@@H]1C(O)CC(C)[C@H]1OC2(CCCCO2)CCC1C (stereo partly specified)	none (no result: DYRK1A inh, GSK3beta inhib, CDK5 p35 inh)
O=C1Nc2ccccc2/C1=C/c1cnc[nH]1	GSK3A inh 79, STK33 inh 37, CDK5 p35 inh 102
N#C/C(=C\c1ccc(O)cc1)C(=O)O	DYRK1A inh 76 (no result: GSK3A inh, STK33 inh, GSK3beta inhib) | Dyrk1A artifact inactive
CCc1cc2c(s1)NC(=O)CN=C2c1cccs1	GSK3A inh 76
COc1ccc2[nH]c3c(c2c1)CCNC3C (stereo unspecified)	none
c1cncc(CNCCN2CCNCC2)c1	none (no result: GSK3A inh, STK33 inh, GSK3beta inhib)
CCN(CC)C(=O)c1ccc(NC(=O)Nc2ccccc2F)cc1	STK33 inh 28
Cc1ccc(CN2CCC3CCC(C3)C2)c(O)c1 (stereo unspecified)	none (no result: DYRK1A inh, GSK3A inh, STK33 inh, GSK3beta inhib)
OC[C@H]1O[C@@H](n2cnc3cc(Cl)c(Cl)cc32)[C@H](O)[C@@H]1O	DYRK1A inh 74 (no result: GSK3beta inhib, CDK5 p35 inh) | Dyrk1A artifact inactive
CN1CCc2cc(O)cc3c2[C@H]1Cc1ccc(O)c(O)c1-3	none
CCCCn1c(O)c(C(CC)=NCCCn2ccnc2)c(=O)[nH]c1=O	none (no result: DYRK1A inh, CDK5 p35 inh)
CC(C)(C)C1(CCO)C(=O)NC(=S)NC1=O	none (no result: GSK3A inh, STK33 inh, GSK3beta inhib)
c1ccc2c(c1)[nH]c1cnccc12	DYRK1A inh 69 | Dyrk1A artifact inactive
COc1ccc2nc3c(C)n(C)ccc-3c2c1	none (no result: DYRK1A inh, GSK3A inh, STK33 inh, GSK3beta inhib)
COc1cc2c(cc1O)C[C@H]1c3c(cc(O)c(OC)c3-2)CCN1C	DYRK1A inh 71 (no result: GSK3beta inhib) | Dyrk1A artifact inactive
Cc1nccc2c1[nH]c1ccccc12	DYRK1A inh 76 | Dyrk1A artifact inactive
NC(=O)CSc1nnc([C@@H](N)Cc2c[nH]c3ccccc23)o1	GSK3A inh 52
COC(=O)C1=C(c2ccc(Cl)c(C(F)(F)F)c2)C[C@@H]2CC[C@H]1N2C(=O)NCCOc1ccc(OC)cc1	DYRK1A inh 57 (no result: GSK3beta inhib) | Dyrk1A artifact inactive
Cc1[nH]c2ccccc2c1/C=N/O	none
O=C1CN=C(c2ccccc2)c2ccccc2N1	none
